Reference: ChEMBL document CHEMBL1136706, “Synthesis and evaluation of a novel series of farnesyl protein transferase inhibitors as non-peptidic CAAX tetrapeptide analogues” (Bioorg Med Chem Lett, 2003)

Legend:
[1] = molecular target: Protein farnesyltransferase (Bos taurus, UniProt P29702+P49355); assay: Inhibit of purified bovine Farnesyl protein transferase.; type: protein-complex assay
Summary of the method: (§1)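 Isolated-enzyme inhibition assays (FPTase, and GGPTase I for the GGPTase lines) were run by a previously published method, with n=2 determinations per compound. The read-out is the IC50 in nM.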

[2] = Concentration required to inhibit 50% of GGPTase enzyme activity; summary of the method: as §1
DLD-1 = assay: Concentration required to inhibit 50% of farnesylation of H-Ras in DLD-1 cells; type: functional, cell-based; settings: Homo sapiens

SMILES: N#Cc1ccc(Cn2cncc2CNc2ccc(N3CCN(C(=O)c4ccc(Cl)s4)CC3)cc2)cc1
- IC50 [1]: 70 nM

SMILES: O=S(=O)(c1ccccc1)N(Cc1c[nH]cn1)c1ccc(N2CCN(C(=S)Nc3ccccc3)CC2)cc1
- IC50 [1]: 600 nM
- IC50 [2]: > 1000 nM

SMILES: N#Cc1ccc(Cn2cncc2CN(Cc2cccc(F)c2)c2ccc(N3CCN(C(=O)c4ccc(Cl)s4)CC3)cc2)cc1
- IC50 [1]: 20 nM

SMILES: CC(C)C/N=C(\S)N1CCN(c2ccc(N(Cc3c[nH]cn3)S(=O)(=O)c3ccccc3)cc2)CC1
- IC50 (DLD-1): 800 nM
- IC50 [2]: > 1000 nM

SMILES: O=C(NC1CCCCC1)N1CCN(c2ccc(N(Cc3cnc[nH]3)S(=O)(=O)c3ccccc3)cc2)CC1
- IC50 [1]: 1000 nM

SMILES: O=S(=O)(c1ccccc1)N(Cc1c[nH]cn1)c1ccc(N2CCN(C(=S)NCCc3ccccc3)CC2)cc1
- IC50 [1]: 100 nM
- IC50 [2]: > 1000 nM

SMILES: O=S(=O)(c1ccccc1)N(Cc1c[nH]cn1)c1ccc(N2CCN(C(=S)NCc3ccccc3)CC2)cc1
- IC50 [1]: 60 nM
- IC50 [2]: > 1000 nM

SMILES: O=S(=O)(c1ccccc1)N(Cc1c[nH]cn1)c1ccc(N2CCN(C(=S)NC3CCCCC3)CC2)cc1
- IC50 [1]: 20 nM
- IC50 (DLD-1): 1000 nM
- IC50 [2]: > 1000 nM

SMILES: COc1cccc(C(=O)N(Cc2cncn2Cc2ccc(C#N)cc2)c2ccc(N3CCN(C(=O)c4ccc(Cl)s4)CC3)cc2)c1
- IC50 [1]: 2 nM
- IC50 (DLD-1): 7 nM
- IC50 [2]: 700 nM

SMILES: N#Cc1ccc(Cn2cncc2CN(C(=O)c2ccccc2)c2ccc(N3CCN(C(=O)c4ccc(Cl)s4)CC3)cc2)cc1
- IC50 (DLD-1): 3 nM
- IC50 [2]: > 1000 nM

SMILES: COc1ccc(C(=O)N(Cc2cncn2Cc2ccc(C#N)cc2)c2ccc(N3CCN(C(=O)c4ccc(Cl)s4)CC3)cc2)cc1
- IC50 [1]: 2 nM
- IC50 (DLD-1): 80 nM

SMILES: N#Cc1ccc(Cn2cncc2CN(Cc2ccc(F)cc2)c2ccc(N3CCN(C(=O)c4ccc(Cl)s4)CC3)cc2)cc1
- IC50 [1]: 70 nM

SMILES: O=C(Nc1ccccc1)N1CCN(c2ccc(N(Cc3cnc[nH]3)S(=O)(=O)c3ccccc3)cc2)CC1
- IC50 [1]: 1000 nM

SMILES: COc1ccccc1C(=O)N(Cc1cncn1Cc1ccc(C#N)cc1)c1ccc(N2CCN(C(=O)c3ccc(Cl)s3)CC2)cc1
- IC50 [1]: 2 nM
- IC50 (DLD-1): > 10000 nM

SMILES: N#Cc1ccc(Cn2cncc2CN(C(=O)c2cccc(F)c2)c2ccc(N3CCN(C(=O)c4ccc(Cl)s4)CC3)cc2)cc1
- IC50 (DLD-1): 6 nM
- IC50 [2]: > 1000 nM

SMILES: O=C(c1ccc(Cl)s1)N1CCN(c2ccc(N(Cc3cnc[nH]3)S(=O)(=O)c3ccccc3)cc2)CC1
- IC50 [1]: 600 nM

SMILES: N#Cc1ccc(Cn2cncc2CN(C(=O)c2ccccc2F)c2ccc(N3CCN(C(=O)c4ccc(Cl)s4)CC3)cc2)cc1
- IC50 (DLD-1): 20 nM

SMILES: N#Cc1ccc(Cn2cncc2CN(c2ccc(N3CCN(C(=O)c4ccc(Cl)s4)CC3)cc2)S(=O)(=O)c2ccccc2)cc1
- IC50 (DLD-1): 200 nM

SMILES: O=C(NCc1ccccc1)N1CCN(c2ccc(N(Cc3cnc[nH]3)S(=O)(=O)c3ccccc3)cc2)CC1
- IC50 [1]: 600 nM

SMILES: N#Cc1ccc(Cn2cncc2CN(C(=O)c2cccc(Cl)c2)c2ccc(N3CCN(C(=O)c4ccc(Cl)s4)CC3)cc2)cc1
- IC50 [1]: 2 nM
- IC50 (DLD-1): 2 nM
- IC50 [2]: > 1000 nM

SMILES: O=S(=O)(c1ccccc1)N(Cc1c[nH]cn1)c1ccc(N2CCN(C(=S)NCC3CCCCC3)CC2)cc1
- IC50 [1]: 30 nM
- IC50 [2]: > 1000 nM
